Series [1] deals with Human immunodeficiency virus type 1 reverse transcriptase (Human immunodeficiency virus 1) (UniProt Q72547). The series is described as follows: Inhibition of HIV-1 reverse transcriptase assessed as reduction in biotin-dUTP incorporation in to cDNA chain at 0.267 uM in presence of DIG-dUTP, biotin-dUTP and dTTP measured after 1 hr by ELISA relative to control. An outline of the steps:
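ELISA for HIV-1 RT: enzyme with reconstituted template, DIG-dUTP, biotin-dUTP and dTTP in buffer ± inhibitor, 1 h at 37°C. Product captured on streptavidin-coated plate 2 h at 37°C, then anti-DIG-POD 1 h at 37°C, ABTS substrate, OD405. % inhibition calculated from OD with/without inhibitor and without RT.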

The subject of series [2] is Human immunodeficiency virus 1. The series is described as follows: Antiviral activity against HIV1 3B infected in human MT4 cells assessed as reduction in virus-induced cell death incubated for 5 days by MTT assay. Type of series: functional, organism-based. The conditions noted are these: Human immunodeficiency virus 1, 3B, MT4, 120 h. A digest of the protocol: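 MT-4 cells (6×10^5 cells/mL) infected with HIV-1 at 100-300 CCID50; serial 5-fold compound dilutions added at infection, triplicate wells. After 5 days, viability was read by MTT at 540 and 690 nm, using the median absorbance of three wells. EC50 is the concentration giving 50% protection against virus cytopathic effect.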
(Tetrazolium assays rely on reduction of a dye to a coloured formazan, in cell work by metabolically active cells.)

Series [3] relates to Human immunodeficiency virus 1. The series is described as follows: Antiviral activity against HIV1 RES056 infected in human MT4 cells assessed as reduction in virus-induced cell death incubated for 5 days by MTT assay. In kind it is functional, organism-based. The conditions noted are these: Human immunodeficiency virus 1, RES056, MT4, 120 h. An outline of the steps: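 MT-4 cells (6×10^5 cells/mL) infected with HIV-1 at 100-300 CCID50; serial 5-fold compound dilutions added at infection, triplicate wells. After 5 days, viability was read by MTT at 540 and 690 nm, using the median absorbance of three wells.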

Series [4] in a line: Cytotoxicity against human MT4 cells assessed as reduction in cell viability after 5 days by MTT assay. Type of series: cell-based. To be noted: time 5 day. An outline of the steps: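 Mock-infected MT-4 cells (6×10^5 cells/mL) were run in parallel with serial 5-fold compound dilutions in triplicate wells. After 5 days, viability was read by MTT (540/690 nm) as the median of three wells. CC50 is the concentration reducing OD540 of the mock-infected control by 50%.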

The nature of series [5]: Selectivity index, ratio of CC50 for cytotoxicity against human MT4 cells to EC50 for antiviral activity against HIV1 3B infected in human MT4 cells. In kind it is toxicity, cell-based. To be noted: read-out: Ratio CC50/EC50. An outline of the steps:
(§1)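 SI computed as CC50 in mock-infected MT-4 cells divided by EC50 against the given HIV-1 strain, both from the 5-day MTT assay.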

A short description of series [6]: Selectivity index, ratio of CC50 for cytotoxicity against human MT4 cells to EC50 for antiviral activity against HIV1 RES056 infected in human MT4 cells. In kind it is toxicity, cell-based. To be noted: read-out: Ratio CC50/EC50. A digest of the protocol: as §1

One may read the inhibition as the relative decrease from the control value, in per cent. As to `Cc1cc(C#N)cc(C)c1Oc1nc(NC2CCN(C(=O)c3cn(CC(=O)Nc4ccccc4)nn3)CC2)nc2ccsc12`, the inhibition in series [1] turned out to be 80.2%.
The term EC50 denotes the midpoint of the concentration-response curve. As usually defined, the CC50 is the concentration that lowers cell viability or growth by half. With `Cc1cc(C#N)cc(C)c1Oc1nc(NC2CCN(Cc3cn(Cc4ccc(C#N)cc4)nn3)CC2)nc2ccsc12`, the values for the EC50 in series [2] and in series [3] were 209 nM and 18100 nM, respectively. The CC50 at 120 h in series [4] was found to be 110000 nM. Besides, the selectivity ratio in series [5] turned out to be 525; in series [6], 6.
On to `Cc1cc(C#N)cc(C)c1Oc1nc(NC2CCN(Cc3cn(CC(=O)N4CCOCC4)nn3)CC2)nc2ccsc12`, for which, in series [1], the inhibition is 69.7%. Moreover, the EC50 in series [2] amounted to 4.38 nM; in series [3], 4460 nM. Also, the CC50 at 120 h in series [4] is more than 212000 nM. In addition, the selectivity ratio in series [5] is more than 48500; in series [6], more than 48.
On to `Cc1cc(C#N)cc(C)c1Oc1nc(NC2CCN(Cc3cn(CC(=O)Nc4ccc(S(C)(=O)=O)cc4)nn3)CC2)nc2ccsc12`, for which, in series [1], the inhibition was 60.1%. Further, the concentration for a half-maximal effect (EC50) was 6.66 nM in series [2] and 1990 nM in series [3]. For the same compound, the CC50 at 120 h in series [4] was 19800 nM. Also, the selectivity ratio in series [5] amounted to 2970; in series [6], 10.
Turning to `Cc1cc(-c2cn(CCc3ccsc3)nn2)cc(C)c1Oc1nc(NC2CCN(Cc3ccc(S(N)(=O)=O)cc3)CC2)nc2ccsc12`, in series [1], the inhibition was determined as 72.5%. For the same compound, the EC50 in series [2] came to 21.1 nM; in series [3], 6190 nM. The CC50 at 120 h in series [4] amounted to 11700 nM. Besides, the selectivity ratio turned out to be 552 in series [5] and 1.88 in series [6].
Regarding `Cc1cc(C#N)cc(C)c1Oc1nc(NC2CCN(Cc3cn(Cc4ccc(S(N)(=O)=O)cc4)nn3)CC2)nc2ccsc12`, the inhibition in series [1] amounted to 42%. Further, the results for the EC50 in series [2] and in series [3] were 5.35 nM and 670 nM, respectively. Further, the CC50 at 120 h in series [4] was 20700 nM. Further, the selectivity ratio was 3880 in series [5] and 31 in series [6].
`Cc1cccc(Cn2cc(CCNc3nc(Oc4c(C)cc(C#N)cc4C)c4sccc4n3)nn2)c1`: the inhibition in series [1] came to 91.8%.
For `Cc1cc(C#N)cc(C)c1Oc1nc(NC2CCN(C(=O)c3cn(CC(=O)N4CCOCC4)nn3)CC2)nc2ccsc12`, in series [1], the inhibition stood at 71.8%.
Consider `Cc1cc(C#N)cc(C)c1Oc1nc(NCCc2cn(CC(=O)N3CCOCC3)nn2)nc2ccsc12`, for which the inhibition in series [1] was 86.7%.
Turning to `Cc1ccnc2c1NC(=O)c1cccnc1N2C1CC1` [NEVIRAPINE], the EC50 in series [2] was 163 nM; in series [3] it was more than 9510 nM. The CC50 at 120 h in series [4] is more than 9510 nM. Besides, the selectivity ratio in series [5] was more than 58.
With `Cc1cc(C#N)cc(C)c1Oc1nc(NC2CCN(Cc3cn([C@H]4C[C@H](n5cc(C)c(=O)[nH]c5=O)O[C@@H]4CO)nn3)CC2)nc2ccsc12`, the inhibition in series [1] is 57.1%. Besides, the EC50 in series [2] turned out to be 82.9 nM; in series [3], 10600 nM. Moreover, the 50% cytotoxic concentration (CC50) at 120 h in series [4] is 149000 nM. In addition, the selectivity ratio is 1800 in series [5] and 14 in series [6].
Consider `O=C1Nc2ccc(Cl)cc2[C@@](C#CC2CC2)(C(F)(F)F)O1` [EFAVIRENZ], for which the EC50 in series [2] worked out at 4.7 nM. For the same compound, the CC50 at 120 h in series [4] is more than 6380 nM.
On to `Cc1cc(C#N)cc(C)c1Oc1nc(Nc2ccc(C#N)cc2)nc(N)c1Br` [ETRAVIRINE], for which the inhibition in series [1] is 32.7%. Further, in series [2], the EC50 stood at 5.1 nM. Besides, the CC50 at 120 h in series [4] is more than 4590 nM. Also, the selectivity ratio in series [5] is more than 889; in series [6], more than 101.
Take `Cc1cc(C#N)cc(C)c1Oc1nc(NCCc2cn(Cc3ccc(C(N)=O)cc3)nn2)nc2ccsc12`: the inhibition in series [1] was 71.1%.
Consider `Cc1cc(C#N)cc(C)c1Oc1nc(NC2CCN(Cc3ccc(S(N)(=O)=O)cc3)CC2)nc2ccsc12`, for which the inhibition in series [1] stood at 44%. Further, the EC50 in series [3] is 30.6 nM. Further, in series [4], the CC50 at 120 h is more than 227000 nM. Further, the selectivity ratio was more than 159000 in series [5] and more than 7420 in series [6].
In the case of `Cc1cc(-c2cn(Cc3ccc(Cl)cc3)nn2)cc(C)c1Oc1nc(NC2CCN(Cc3ccc(S(N)(=O)=O)cc3)CC2)nc2ccsc12`, in series [1], the inhibition stood at 70.8%. Moreover, the EC50 in series [2] was 31.3 nM; in series [3] it was more than 3400 nM. In series [4], the CC50 at 120 h was determined as 3390 nM. For the same compound, the selectivity ratio in series [5] was 108; in series [6] it was less than 1.
For the compound `Cc1ccccc1Cn1cc(C(=O)N2CCC(Nc3nc(Oc4c(C)cc(C#N)cc4C)c4sccc4n3)CC2)nn1`, the inhibition in series [1] was determined as 75.8%.
With `Cc1cc(C#N)cc(C)c1Oc1nc(NC2CCN(Cc3cn(Cc4ccccc4[N+](=O)[O-])nn3)CC2)nc2ccsc12`, the inhibition in series [1] turned out to be 51.9%. Also, the concentration giving a half-maximal response (EC50) in series [2] was determined as 6.12 nM; in series [3] it was 1170 nM. For the same compound, in series [4], the CC50 at 120 h worked out at 7660 nM. Also, the selectivity ratio in series [5] came out at 1250; in series [6] it was 7.
`Cc1cc(C#N)cc(C)c1Oc1nc(NCCc2cn(Cc3ccccc3Cl)nn2)nc2ccsc12`: the inhibition in series [1] turned out to be 75.6%.
For `Cc1ccccc1Cn1cc(CN2CCC(Nc3nc(Oc4c(C)cc(C#N)cc4C)c4sccc4n3)CC2)nn1`, the inhibition in series [1] was 44.8%.
For `Cc1cc(-c2cn(CC(=O)N3CCCC3)nn2)cc(C)c1Oc1nc(NC2CCN(Cc3ccc(S(N)(=O)=O)cc3)CC2)nc2ccsc12`, the inhibition in series [1] was 74%. The EC50 in series [2] was determined as 25.8 nM; in series [3] it was 6050 nM. Further, in series [4], the CC50 at 120 h stood at 17600 nM. For the same compound, the selectivity ratio stood at 682 in series [5] and 3 in series [6].
As to `Cc1cc(C#N)cc(C)c1Oc1nc(NCCc2cn(Cc3ccc(S(N)(=O)=O)cc3)nn2)nc2ccsc12`, the inhibition in series [1] was determined as 72.4%.
`Cc1cc(C#N)cc(C)c1Oc1nc(NCCc2cn(Cc3ccccc3[N+](=O)[O-])nn2)nc2ccsc12`: the inhibition in series [1] was determined as 89.1%.
Consider `Cc1ccc(Cn2cc(CN3CCC(Nc4nc(Oc5c(C)cc(C#N)cc5C)c5sccc5n4)CC3)nn2)cc1`, for which, in series [1], the inhibition came out at 46.1%. In addition, the values for the EC50 in series [2] and in series [3] were 7.26 nM and more than 4720 nM, respectively. In addition, in series [4], the cytotoxic concentration (CC50) at 120 h was determined as 4720 nM. Also, the selectivity ratio in series [5] was 650; in series [6], less than 1.
As to `Cc1cc(C#N)cc(C)c1Oc1nc(NC2CCN(Cc3cn(Cc4ccc(C(N)=O)cc4)nn3)CC2)nc2ccsc12`, the inhibition in series [1] worked out at 66.6%. Further, the EC50 in series [2] turned out to be 3.28 nM; in series [3], 481 nM. For the same compound, the CC50 at 120 h in series [4] was more than 210000 nM. Besides, the selectivity ratio is more than 64100 in series [5] and more than 437 in series [6].
Consider `Cc1cc(C#N)cc(C)c1Oc1nc(NC2CCN(Cc3cn(Cc4ccccc4C#N)nn3)CC2)nc2ccsc12`, for which the inhibition in series [1] is 50.3%. Also, the values for the EC50 in series [2] and in series [3] were 6.64 nM and 2910 nM, respectively. The CC50 at 120 h in series [4] was 16200 nM. The selectivity ratio in series [5] worked out at 2440; in series [6], 6.

These data come from ChEMBL document CHEMBL4680237, “In situ click chemistry-based rapid discovery of novel HIV-1 NNRTIs by exploiting the hydrophobic channel and tolerant regions of NNIBP” (Eur J Med Chem, 2020).
